ChEMBL document CHEMBL4732107, “Synthesis and anticancer activity evaluation of naphthalene-substituted triazole spirodienones” (Eur J Med Chem, 2021)
Active and inactive are the calls of the source. The rule behind the calls is not given here.

Assays:
[1] = tested on: MDA-MB-231; experiment: Antiproliferative activity against human MDA-MB-231 cells assessed as reduction in cell viability measured after 5 days by beckman coulter counting method; format: functional, cell-based; details: MDA-MB-231, 120 h
[2] = tested on: HeLa; experiment: Antiproliferative activity against human HeLa cells assessed as reduction in cell viability measured after 5 days by beckman coulter counting method; format: functional, cell-based; details: 120 h
[3] = tested on: A549; experiment: Antiproliferative activity against human A549 cells assessed as reduction in cell viability measured after 5 days by beckman coulter counting method; format: functional, cell-based; details: A549, 120 h
Method in brief: (§1)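 Cells kept in DMEM with 10% FBS, 4 mM glutamine, 1 mM sodium pyruvate, penicillin/streptomycin and amphotericin, at 37 °C in 5% CO2. Seeded at 20,000 per well, then exposed to 5 concentrations for 5 days, with DMSO as vehicle. Viable cells counted on a cell viability analyzer. Viability expressed as treated/vehicle count, and IC50 taken from dose-response curves.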

[4] = tested on: 4T1; experiment: Antitumor activity against mouse 4T1 cells implanted in mouse assessed as reduction in tumor weight at 1 mg/kg, ip administered daily for 12 days; format: functional, organism-based; details: time 12.0 day
Method in brief: (§2)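 Mice bearing orthotopic 4T1 tumors were randomized into 4 groups (n = 6) once tumors reached about 100 mm2. Groups received vehicle, test compound at 1 or 2 mg/kg, or doxorubicin at 1 mg/kg, given i.p. every day. Body weight and tumor volume were recorded daily. Tumors were excised and weighed at the end, and inhibition was calculated against the saline control.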

[5] = tested on: 4T1; experiment: Antitumor activity against mouse 4T1 cells implanted in mouse assessed as tumor growth inhibition at 1 mg/kg, ip administered daily for 12 days relative to control; format: functional; details: 4T1, ip, 288 h, time 12 day, read-out: TGI; method in brief: as §2
[6] = Toxicity in mouse implanted with mouse 4T1 cells assessed as change in body weight at 1 mg/kg, ip administered daily for 12 days measured daily during compound dosing; format: organism-based; details: in vivo, 288 h, time 12 day; method in brief: as §2
[7] = tested on: MCF7; experiment: Antiproliferative activity against human MCF7 cells assessed as reduction in cell viability measured after 5 days by beckman coulter counting method; format: functional, cell-based; details: MCF7, 120 h; method in brief: as §1
[8] = tested on: MDA-MB-231; experiment: Cell cycle arrest in human MDA-MB-231 cells assessed as accumulation at G1 phase at 1 uM measured after 24 hrs by propidium iodide staining based flow cytometry (reference value: 74.39%); format: functional
[9] = tested on: MDA-MB-231; experiment: Cell cycle arrest in human MDA-MB-231 cells assessed as accumulation at S phase at 1 uM measured after 24 hrs by propidium iodide staining based flow cytometry (reference value: 19.84%); format: functional
[10] = tested on: MDA-MB-231; experiment: Cell cycle arrest in human MDA-MB-231 cells assessed as accumulation at G2 phase at 1 uM measured after 24 hrs by propidium iodide staining based flow cytometry (reference value: 5.77%); format: functional
Method in brief: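 MDA-MB-231 cells were seeded at 5 × 10^5 cells/mL and treated for 24 h. They were then trypsinized and washed twice in cold PBS. Cells were resuspended in PBS, stained with PI for 15 min at room temperature in the dark, and analyzed by flow cytometry.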

[11] = tested on: MDA-MB-231; experiment: Induction of apoptosis in human MDA-MB-231 cells assessed as viable cells at 1 uM measured after 24 hrs by annexin V-FITC/propidium iodide staining based flow cytometry (reference value: 90.9%); format: functional; details: read-out: Activity
[12] = tested on: MDA-MB-231; experiment: Induction of apoptosis in human MDA-MB-231 cells assessed as early apoptotic cells at 1 uM measured after 24 hrs by annexin V-FITC/propidium iodide staining based flow cytometry (reference value: 1.49%); format: functional
[13] = tested on: MDA-MB-231; experiment: Induction of apoptosis in human MDA-MB-231 cells assessed as late apoptotic cells at 1 uM measured after 24 hrs by annexin V-FITC/propidium iodide staining based flow cytometry (reference value: 2.84%); format: functional
[14] = tested on: MDA-MB-231; experiment: Induction of apoptosis in human MDA-MB-231 cells assessed as necrotic cells at 1 uM measured after 24 hrs by annexin V-FITC/propidium iodide staining based flow cytometry (reference value: 4.74%); format: functional

Cc1ccccc1-n1nc(-c2cccc3ccccc23)nc1N1C(=O)COC12C=CC(=O)C=C2
IC50 [1]: 120 nM
IC50 [2]: 100 nM
IC50 [3]: 130 nM

Cc1ccc(-n2nc(-c3cccc4ccccc34)nc2N2CCOC23C=CC(=O)C=C3)cc1
IC50 [1]: 260 nM
IC50 [2]: 570 nM
IC50 [3]: 1520 nM

O=C1C=CC2(C=C1)OCC(=O)N2c1nc(-c2ccc3ccccc3c2)nn1-c1ccccc1
IC50 [1]: 70 nM
IC50 [2]: 120 nM
IC50 [3]: 140 nM

COc1ccc(-n2nc(-c3ccc4ccccc4c3)nc2N2C(=O)C(C)OC23C=CC(=O)C=C3)cc1 (stereo not given)
IC50 [1]: 50 nM
IC50 [2]: 140 nM
IC50 [3]: 860 nM

Cc1ccc(-n2nc(-c3ccc4ccccc4c3)nc2N2C(=O)COC23C=CC(=O)C=C3)cc1
IC50 [1]: 30 nM
IC50 [2]: 150 nM
IC50 [3]: 110 nM

Cc1ccc(-n2nc(-c3cccc4ccccc34)nc2N2C(=O)COC23C=CC(=O)C=C3)cc1
IC50 [1]: 40 nM
IC50 [2]: 140 nM

O=C1C=CC2(C=C1)OCC(=O)N2c1nc(-c2ccc3ccccc3c2)nn1-c1ccc2ccccc2c1
IC50 [1]: 50 nM
IC50 [2]: 210 nM
IC50 [3]: 250 nM

CC1OC2(C=CC(=O)C=C2)N(c2nc(-c3cccc4ccccc34)nn2-c2ccccc2)C1=O (stereo not given)
IC50 [1]: 100 nM
IC50 [2]: 110 nM
IC50 [3]: 180 nM

COc1cccc2c1C(=O)c1c(O)c3c(c(O)c1C2=O)C[C@@](O)(C(=O)CO)C[C@@H]3O[C@H]1C[C@H](N)[C@H](O)[C@H](C)O1 [DOXORUBICIN]
Activity [4]: Active
inhibition in vivo at 1 mg/kg [5]: 45.1%
Activity [6]: Non-Toxic

O=C1C=CC2(C=C1)OCC(=O)N2c1nc(-c2ccc3ccccc3c2Br)nn1-c1ccccc1
IC50 [1]: 50 nM
IC50 [2]: 290 nM
IC50 [3]: 100 nM

COc1ccc(-n2nc(-c3ccc4ccccc4c3)nc2N2C(=O)COC23C=CC(=O)C=C3)cc1
IC50 [1]: 60 nM
IC50 [2]: 200 nM
IC50 [3]: 260 nM

O=C1C=CC2(C=C1)OCC(=O)N2c1nc(-c2ccc3ncccc3c2)nn1-c1ccccc1
IC50 [1]: 50 nM
IC50 [2]: 110 nM
IC50 [3]: 170 nM

O=C1C=CC2(C=C1)OCCN2c1nc(-c2cccc3ccccc23)nn1-c1ccccc1
IC50 [1]: 110 nM
IC50 [2]: 150 nM
IC50 [3]: 430 nM

Cn1c(CCCC(=O)O)nc2cc(N(CCCl)CCCl)ccc21 [BENDAMUSTINE]
IC50 [1]: 13300 nM
IC50 [2]: > 20000 nM

O=C1C=CC2(C=C1)OCC(=O)N2c1nc(-c2cccc(Cl)c2)nn1-c1ccccc1
IC50 [1]: 0.8 nM
IC50 [2]: 45.3 nM
IC50 [3]: 25.2 nM
IC50 [7]: 4.11 nM

CC1CN(c2nc(-c3ccc4ccccc4c3)nn2-c2ccccc2)C2(C=CC(=O)C=C2)O1 (stereo not given)
IC50 [1]: 130 nM
IC50 [2]: 260 nM
IC50 [3]: 320 nM

O=C1C=CC2(C=C1)OCC(=O)N2c1nc(-c2ccc3c(c2)Cc2ccccc2-3)nn1-c1ccccc1
IC50 [1]: 70 nM
IC50 [2]: 110 nM
IC50 [3]: 150 nM

O=C1C=CC2(C=C1)OCC(=O)N2c1nc(-c2ccc(F)c3ccccc23)nn1-c1ccccc1
IC50 [1]: 80 nM
IC50 [2]: 200 nM
IC50 [3]: 320 nM

O=C1C=CC2(C=C1)OCC(=O)N2c1nc(-c2ccc3c(c2)OCCO3)nn1-c1ccccc1
IC50 [1]: 100 nM
IC50 [2]: 70 nM
IC50 [3]: 170 nM

Cc1ccc(-n2nc(-c3ccc4ccccc4c3)nc2N2C(=O)C(C)OC23C=CC(=O)C=C3)cc1 (stereo not given)
IC50 [1]: 100 nM
IC50 [2]: 530 nM
IC50 [3]: 1210 nM

COc1ccc(/C=C\c2cc(OC)c(OC)c(OC)c2)cc1O [COMBRETASTATIN A4]
Activity [8]: 54.49%
Activity [9]: 27.34%
Activity [10]: 18.16%
viability at 1 µM [11]: 58.6%
Activity [12]: 8.57%
Activity [13]: 20%
Activity [14]: 12.8%

O=C1C=CC2(C=C1)OCC(=O)N2c1nc(-c2ccc3c(c2)Cc2ccccc2-3)nn1-c1ccc(C(F)(F)F)cc1
IC50 [1]: 80 nM
IC50 [2]: 130 nM
IC50 [3]: 180 nM

O=C1C=CC2(C=C1)OCC(=O)N2c1nc(-c2ccc3ccccc3c2)nn1-c1ccc(C(F)(F)F)cc1
IC50 [1]: 70 nM
IC50 [2]: 390 nM
IC50 [3]: 460 nM

O=C1C=CC2(C=C1)OCC(=O)N2c1nc(-c2ccc3ccccc3c2)nn1-c1ccc(Cl)cc1
IC50 [1]: 70 nM
IC50 [2]: 720 nM
IC50 [3]: 400 nM

CC1OC2(C=CC(=O)C=C2)N(c2nc(-c3ccc4ccccc4c3)nn2-c2ccccc2)C1=O (stereo not given)
IC50 [1]: 70 nM
IC50 [2]: 120 nM
IC50 [3]: 310 nM

Cc1ccc(-n2nc(-c3ccc4ccccc4c3)nc2N2CCOC23C=CC(=O)C=C3)cc1
IC50 [1]: 160 nM
IC50 [2]: 520 nM
IC50 [3]: 2000 nM

O=C1C=CC2(C=C1)OCCN2c1nc(-c2ccc3ccccc3c2)nn1-c1ccccc1
IC50 [1]: 230 nM
IC50 [2]: 370 nM

CC1OC2(C=CC(=O)C=C2)N(c2nc(-c3ccc4ccccc4c3)nn2-c2ccc3ccccc3c2)C1=O (stereo not given)
IC50 [1]: 60 nM
IC50 [2]: 300 nM
